Measured values: ChEMBL document CHEMBL1781898, “Orally active achiral N-hydroxyformamide inhibitors of ADAM-TS4 (aggrecanase-1) and ADAM-TS5 (aggrecanase-2) for the treatment of osteoarthritis” (Bioorg Med Chem Lett, 2011)

What was measured:
[1] = molecular target: T1, A disintegrin and metalloproteinase with thrombospondin motifs 5 (Homo sapiens, UniProt Q9UNA0); test: Inhibition of ADAMTS-5 assessed as substrate cleavage after 16 hrs by fluorescence assay
T1 sequence (Q9UNA0 whole entry): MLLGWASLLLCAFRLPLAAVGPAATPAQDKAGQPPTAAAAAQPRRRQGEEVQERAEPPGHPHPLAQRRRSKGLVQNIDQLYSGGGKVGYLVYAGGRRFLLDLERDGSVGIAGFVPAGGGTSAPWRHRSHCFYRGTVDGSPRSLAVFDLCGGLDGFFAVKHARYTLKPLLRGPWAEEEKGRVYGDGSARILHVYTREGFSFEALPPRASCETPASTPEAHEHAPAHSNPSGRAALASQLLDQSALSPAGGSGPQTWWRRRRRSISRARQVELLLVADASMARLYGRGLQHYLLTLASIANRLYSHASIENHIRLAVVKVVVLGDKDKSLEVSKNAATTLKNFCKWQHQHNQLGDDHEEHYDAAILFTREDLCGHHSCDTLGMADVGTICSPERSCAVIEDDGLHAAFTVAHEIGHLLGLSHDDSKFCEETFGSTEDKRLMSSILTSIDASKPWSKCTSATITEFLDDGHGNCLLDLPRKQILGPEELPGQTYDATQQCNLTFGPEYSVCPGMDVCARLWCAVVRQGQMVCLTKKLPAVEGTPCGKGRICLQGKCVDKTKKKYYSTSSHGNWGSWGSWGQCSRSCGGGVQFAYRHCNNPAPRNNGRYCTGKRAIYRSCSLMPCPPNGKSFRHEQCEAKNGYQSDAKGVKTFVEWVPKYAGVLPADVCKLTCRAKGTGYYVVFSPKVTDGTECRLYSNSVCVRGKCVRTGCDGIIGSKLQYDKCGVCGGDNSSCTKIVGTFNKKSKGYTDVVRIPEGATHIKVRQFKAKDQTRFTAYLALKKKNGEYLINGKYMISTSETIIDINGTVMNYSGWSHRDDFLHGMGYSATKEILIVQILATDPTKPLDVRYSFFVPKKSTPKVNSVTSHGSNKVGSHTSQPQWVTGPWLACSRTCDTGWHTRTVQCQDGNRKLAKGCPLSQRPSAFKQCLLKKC
Outline: (§1)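 Enzyme inhibition IC50s derived from at least six measurements, standard errors normally <5% within an assay; a standard compound run to keep assay-to-assay variability within twofold.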

[2] = molecular target: T2, A disintegrin and metalloproteinase with thrombospondin motifs 4 (Homo sapiens, UniProt O75173); test: Inhibition of ADAMTS-4 assessed as substrate cleavage after 16 hrs by fluorescence assay; outline: as §1
T2 sequence (O75173 whole entry): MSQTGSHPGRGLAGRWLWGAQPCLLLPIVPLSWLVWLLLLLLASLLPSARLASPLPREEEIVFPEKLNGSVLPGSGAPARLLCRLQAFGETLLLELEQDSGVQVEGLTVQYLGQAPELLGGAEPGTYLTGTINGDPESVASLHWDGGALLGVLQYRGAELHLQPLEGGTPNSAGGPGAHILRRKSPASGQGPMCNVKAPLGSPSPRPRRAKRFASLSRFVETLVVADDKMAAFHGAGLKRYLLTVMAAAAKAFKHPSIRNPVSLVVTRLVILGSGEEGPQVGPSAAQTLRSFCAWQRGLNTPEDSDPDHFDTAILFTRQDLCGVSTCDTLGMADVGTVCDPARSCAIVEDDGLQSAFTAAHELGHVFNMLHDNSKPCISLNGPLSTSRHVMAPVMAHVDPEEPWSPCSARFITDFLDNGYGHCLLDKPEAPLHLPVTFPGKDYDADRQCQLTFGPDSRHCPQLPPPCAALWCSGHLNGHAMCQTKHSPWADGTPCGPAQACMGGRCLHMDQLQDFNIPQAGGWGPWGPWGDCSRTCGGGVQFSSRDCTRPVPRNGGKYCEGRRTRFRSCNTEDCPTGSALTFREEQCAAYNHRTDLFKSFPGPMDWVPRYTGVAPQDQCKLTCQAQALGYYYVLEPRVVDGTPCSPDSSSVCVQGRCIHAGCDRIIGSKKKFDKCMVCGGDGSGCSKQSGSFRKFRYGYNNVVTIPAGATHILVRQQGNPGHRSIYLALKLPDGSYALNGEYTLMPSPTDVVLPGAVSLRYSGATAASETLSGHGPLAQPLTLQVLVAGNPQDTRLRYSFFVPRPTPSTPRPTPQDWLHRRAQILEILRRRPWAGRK

[3] = molecular target: Matrix metalloproteinase-9 (Homo sapiens, UniProt P14780); test: Inhibition of recombinant human MMP-9 assessed as substrate cleavage after 20 hrs by fluorescence assay; outline: as §1
[4] = Intrinsic clearance in human liver microsomes; format: ADME, Microsome
Outline: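 Human liver microsome metabolism; intrinsic clearance expressed as μL/min/mg, reported as mean of eight separate experiments.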

Interstitial collagenase = molecular target: T3, Interstitial collagenase (Homo sapiens, UniProt P03956); test: Inhibition of recombinant human MMP-1 assessed as substrate cleavage after 20 hrs by fluorescence assay; outline: as §1
T3 sequence (P03956 whole entry): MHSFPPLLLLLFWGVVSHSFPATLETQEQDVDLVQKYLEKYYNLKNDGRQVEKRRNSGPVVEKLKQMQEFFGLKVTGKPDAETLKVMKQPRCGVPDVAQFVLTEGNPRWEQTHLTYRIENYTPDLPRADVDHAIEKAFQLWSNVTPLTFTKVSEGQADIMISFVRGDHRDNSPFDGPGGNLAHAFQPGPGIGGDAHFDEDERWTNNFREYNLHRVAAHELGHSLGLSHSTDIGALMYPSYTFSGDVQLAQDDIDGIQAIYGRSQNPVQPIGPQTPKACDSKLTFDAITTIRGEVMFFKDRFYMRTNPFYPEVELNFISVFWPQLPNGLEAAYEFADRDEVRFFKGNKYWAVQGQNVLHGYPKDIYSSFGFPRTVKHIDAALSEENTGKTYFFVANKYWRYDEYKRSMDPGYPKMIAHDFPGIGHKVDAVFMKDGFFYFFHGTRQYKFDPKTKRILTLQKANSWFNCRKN

[5] = molecular target: Matrix metalloproteinase-14 (Homo sapiens, UniProt P50281); test: Inhibition of recombinant human MMP-14 assessed as substrate cleavage after 20 hrs by fluorescence assay; outline: as §1
[6] = molecular target: 72 kDa type IV collagenase (Homo sapiens, UniProt P08253); test: Inhibition of recombinant human MMP-2 assessed as substrate cleavage after 20 hrs by fluorescence assay; outline: as §1
Collagenase 3 = Collagenase 3 (Homo sapiens, UniProt P45452); test: Inhibition of recombinant human MMP-13 assessed as substrate cleavage after 20 hrs by fluorescence assay; outline: as §1

Sequence of Matrix metalloproteinase-9 (P14780 whole entry): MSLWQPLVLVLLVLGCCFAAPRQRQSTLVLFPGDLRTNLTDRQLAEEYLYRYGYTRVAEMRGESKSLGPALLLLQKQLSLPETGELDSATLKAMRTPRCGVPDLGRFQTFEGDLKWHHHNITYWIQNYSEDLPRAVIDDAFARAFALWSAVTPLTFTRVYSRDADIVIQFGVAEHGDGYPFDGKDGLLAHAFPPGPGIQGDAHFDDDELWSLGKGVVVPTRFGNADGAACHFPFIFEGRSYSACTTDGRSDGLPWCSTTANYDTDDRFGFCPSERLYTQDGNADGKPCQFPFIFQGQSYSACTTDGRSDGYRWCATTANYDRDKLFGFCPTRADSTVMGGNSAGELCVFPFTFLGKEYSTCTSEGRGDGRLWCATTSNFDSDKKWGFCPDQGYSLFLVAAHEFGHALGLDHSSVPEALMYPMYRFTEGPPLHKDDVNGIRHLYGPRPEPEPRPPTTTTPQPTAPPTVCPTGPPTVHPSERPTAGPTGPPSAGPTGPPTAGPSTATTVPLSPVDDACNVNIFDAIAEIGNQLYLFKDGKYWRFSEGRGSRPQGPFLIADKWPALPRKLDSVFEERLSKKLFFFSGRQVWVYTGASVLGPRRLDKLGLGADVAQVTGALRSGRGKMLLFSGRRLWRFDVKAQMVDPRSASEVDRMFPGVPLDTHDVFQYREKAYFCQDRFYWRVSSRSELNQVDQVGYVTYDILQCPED
Sequence of 72 kDa type IV collagenase (P08253 whole entry): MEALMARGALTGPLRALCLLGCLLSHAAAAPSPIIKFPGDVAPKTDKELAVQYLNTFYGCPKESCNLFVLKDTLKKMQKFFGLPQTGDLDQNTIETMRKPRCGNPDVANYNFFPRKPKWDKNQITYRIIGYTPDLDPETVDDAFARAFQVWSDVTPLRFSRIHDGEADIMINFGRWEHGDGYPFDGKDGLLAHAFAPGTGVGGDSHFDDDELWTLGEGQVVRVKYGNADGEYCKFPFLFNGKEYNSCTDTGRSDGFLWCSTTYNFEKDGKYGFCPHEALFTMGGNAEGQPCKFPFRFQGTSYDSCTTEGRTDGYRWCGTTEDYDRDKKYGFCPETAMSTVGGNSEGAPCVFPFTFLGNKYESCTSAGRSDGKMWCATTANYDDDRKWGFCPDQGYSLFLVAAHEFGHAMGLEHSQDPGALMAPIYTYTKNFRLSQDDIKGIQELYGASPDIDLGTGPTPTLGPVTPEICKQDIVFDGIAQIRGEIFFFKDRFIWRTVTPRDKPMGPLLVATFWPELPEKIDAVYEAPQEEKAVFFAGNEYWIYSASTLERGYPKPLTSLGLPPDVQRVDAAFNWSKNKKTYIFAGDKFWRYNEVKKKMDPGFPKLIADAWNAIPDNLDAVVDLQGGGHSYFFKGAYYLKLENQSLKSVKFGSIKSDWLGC

Row | Compound | IC50 [1] [nM] | IC50 [2] [nM] | IC50 [3] [nM] | microsomal CLint [4] [µL/min/mg] | IC50 (Interstitial collagenase) [nM] | IC50 [5] [nM] | IC50 [6] [nM] | IC50 (Collagenase 3) [nM]
1 | Cc1cc(C(F)(F)F)ccc1CCC1CCN(S(=O)(=O)CC2(N(O)C=O)CCN(C(=O)C3CCC3)CC2)CC1 | 79 | 1.2 |  |  |  |  |  | 
2 | Cc1noc(C)c1CCC1CCN(S(=O)(=O)CC2(N(O)C=O)CCC2)CC1 | 1500 | 51 | > 10000 | 3.3 | > 10000 | > 10000 | > 10000 | > 10000
3 | Cc1noc(C)c1CCC1CCN(S(=O)(=O)CC2(N(O)C=O)CCN(S(C)(=O)=O)CC2)CC1 | 310 | 29 | > 10000 | 6.5 | > 10000 | > 10000 | > 10000 | 4600
4 | Cc1cc(Cl)ccc1CCC1CCN(S(=O)(=O)CC2(N(O)C=O)CCN(C(=O)C3CCC3)CC2)CC1 | 20 | 1.2 |  |  |  |  |  | 
5 | Cc1cc(Cl)ccc1CCC1CCN(S(=O)(=O)CC2(N(O)C=O)CCOCC2)CC1 | 65 | 2.7 | 1200 |  | > 10000 | > 10000 | 1400 | 780
6 | Cc1cc(F)ccc1CCC1CCN(S(=O)(=O)CC2(N(O)C=O)CCN(C(=O)C3CCC3)CC2)CC1 | 11 | 1.9 |  |  |  |  |  | 
7 | Cc1cnc(C)c(CCC2CCN(S(=O)(=O)CC3(N(O)C=O)CCOCC3)CC2)c1 | 5200 | 380 | > 10000 |  | > 10000 | > 10000 | > 10000 | 8400
8 | Cc1cc(C)c(CCC2CCN(S(=O)(=O)CC3(N(O)C=O)CCOCC3)CC2)cn1 | 1400 | 130 | 8900 |  | > 10000 | > 10000 | 7600 | > 10000
9 | CS(=O)(=O)c1ccc(CCC2CCN(S(=O)(=O)CC3(N(O)C=O)CCOCC3)CC2)c(C2CC2)c1 | 950 | 1.4 | > 10000 | 3.7 | > 10000 | > 10000 | > 10000 | > 10000
10 | Cc1noc(C)c1CCC1CCN(S(=O)(=O)CC2(N(O)C=O)CCCC2)CC1 | 1900 | 52 | > 10000 |  | > 10000 | > 10000 | > 10000 | > 10000
11 | O=CN(O)C1(CS(=O)(=O)N2CCC(CCc3ccc(F)cc3C(F)(F)F)CC2)CCN(C(=O)C2CCC2)CC1 | 61 | 8.7 |  |  |  |  |  | 
12 | Cc1noc(C)c1CCC1CCN(S(=O)(=O)CC2(N(O)C=O)CCCCC2)CC1 | 850 | 20 | > 10000 |  | > 10000 | > 7500 | > 10000 | > 4100
13 | O=CN(O)C1(CS(=O)(=O)N2CCC(CCc3ccccc3)CC2)CCOCC1 | 1700 | 470 | 670 | 8.8 | > 10000 | 1200 | 150 | 260
14 | CC(=O)N1CCC(CS(=O)(=O)N2CCC(CCc3c(C)noc3C)CC2)(N(O)C=O)CC1 | 820 | 24 | > 10000 | < 2 | > 10000 | > 10000 | > 10000 | > 10000
15 | Cc1noc(C)c1CCC1CCN(S(=O)(=O)CC2(N(O)C=O)CCCCCC2)CC1 | 1500 | 48 | > 10000 | 59 | > 10000 | > 10000 | > 10000 | > 10000
16 | Cc1ncccc1CCC1CCN(S(=O)(=O)CC2(N(O)C=O)CCOCC2)CC1 | 5400 | 400 | > 10000 | < 2 | > 10000 | 8000 | 3800 | 2000
17 | Cc1ccccc1CCC1CCN(S(=O)(=O)CC2(N(O)C=O)CCN(C(=O)C3CCC3)CC2)CC1 | 13 | 4.1 |  |  |  |  |  | 
